Test results taken from publication PMC6260803 (Angewandte Chemie (International ed. in English), 2015).
Residues, ends and D or L forms follow the SMILES beside them. *: point of attachment. X1 = O=C(CO[C@H]1O[C@H](CO)[C@@H](O)[C@H](O)[C@@H]1O)*

How the values were obtained:
griffithsin (GRFT) = griffithsin (GRFT) (Griffithsia sp., UniProt P84801); type: binding
immobilized GRFT = immobilized GRFT (Griffithsia sp., UniProt P84801); assay: SPR analysis of binding to immobilized GRFT; conditions: run in triplicate; for binding response to immobilized GRFT (in words): SPR sensorgrams; for dissociation rate (koff) from GRFT (in words) / association rate (kon) to GRFT (in words): SPR, immobilized GRFT
Sequence of immobilized GRFT (P84801 whole entry): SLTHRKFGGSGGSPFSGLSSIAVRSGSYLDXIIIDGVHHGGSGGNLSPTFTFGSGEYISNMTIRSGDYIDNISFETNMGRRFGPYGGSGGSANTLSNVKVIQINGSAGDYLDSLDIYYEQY
Method in brief: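 Glycopeptide high-mannose mimetics with varied mannose valency and spacing were passed over immobilized griffithsin, with a nonglycosylated peptide as negative control. Runs were in triplicate. Sensorgrams and Langmuir binding curves were generated, and association and dissociation rates were assessed from the sensorgrams.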

[1] = isothermal titration calorimetry, binding to GRFT, value ± spread

Sequence of griffithsin (GRFT) (P84801 whole entry): as above

Row | Molecule | n (stoichiometry of binding) (griffithsin (GRFT); [1]) | stoichiometry of binding to GRFT (rounded, as stated in text) (griffithsin (GRFT); ITC) | dissociation rate (koff) from GRFT (in words) (immobilized GRFT) | further results
1 | CC(=O)N[C@@H](CCCCNC(=O)CO[C@H]1O[C@H](CO)[C@@H](O)[C@H](O)[C@@H]1O)C(=O)NCC(=O)N[C@@H](CCCCNC(=O)CO[C@H]1O[C@H](CO)[C@@H](O)[C@H](O)[C@@H]1O)C(N)=O [Compound 1] | 1.56 ± 0.01 | – | – | binding response to immobilized GRFT (in words) (immobilized GRFT): weakest response of any of the glycopeptides
2 | CC(=O)N[C@@H](CCCCNC(=O)CO[C@H]1O[C@H](CO)[C@@H](O)[C@H](O)[C@@H]1O)C(=O)NCC(=O)N[C@@H](CCCCNC(=O)CO[C@H]1O[C@H](CO)[C@@H](O)[C@H](O)[C@@H]1O)C(=O)NCC(=O)N[C@@H](CCCCNC(=O)CO[C@H]1O[C@H](CO)[C@@H](O)[C@H](O)[C@@H]1O)C(N)=O [Compound 2] | 0.96 ± 0.24 | 1 | – | –
3 | CC(=O)N[C@@H](CCCCNC(=O)CO[C@H]1O[C@H](CO)[C@@H](O)[C@H](O)[C@@H]1O)C(=O)NCC(=O)N[C@@H](CCCCNC(=O)CO[C@H]1O[C@H](CO)[C@@H](O)[C@H](O)[C@@H]1O)C(=O)NCC(=O)N[C@@H](CCCCNC(=O)CO[C@H]1O[C@H](CO)[C@@H](O)[C@H](O)[C@@H]1O)C(=O)NCC(=O)N[C@@H](CCCCNC(=O)CO[C@H]1O[C@H](CO)[C@@H](O)[C@H](O)[C@@H]1O)C(N)=O [Compound 3] | 0.68 ± 0.03 | – | – | –
4 | CC(=O)N[C@@H](CCCCNC(=O)CO[C@H]1O[C@H](CO)[C@@H](O)[C@H](O)[C@@H]1O)C(=O)NCC(=O)N[C@@H](CCCCNC(=O)CO[C@H]1O[C@H](CO)[C@@H](O)[C@H](O)[C@@H]1O)C(=O)NCC(=O)N[C@@H](CCCCNC(=O)CO[C@H]1O[C@H](CO)[C@@H](O)[C@H](O)[C@@H]1O)C(=O)NCC(=O)N[C@@H](CCCCNC(=O)CO[C@H]1O[C@H](CO)[C@@H](O)[C@H](O)[C@@H]1O)C(=O)NCC(=O)N[C@@H](CCCCNC(=O)CO[C@H]1O[C@H](CO)[C@@H](O)[C@H](O)[C@@H]1O)C(=O)NCC(=O)N[C@@H](CCCCNC(=O)CO[C@H]1O[C@H](CO)[C@@H](O)[C@H](O)[C@@H]1O)C(N)=O [Compound 4] | 0.52 ± 0.05 | 0.5 | significantly slower rate than Km3G1 and Km4G1 | –
5 | CC(=O)N[C@@H](CCCCNC(=O)CO[C@H]1O[C@H](CO)[C@@H](O)[C@H](O)[C@@H]1O)C(=O)NCC(=O)NCC(=O)N[C@@H](CCCCNC(=O)CO[C@H]1O[C@H](CO)[C@@H](O)[C@H](O)[C@@H]1O)C(=O)NCC(=O)NCC(=O)N[C@@H](CCCCNC(=O)CO[C@H]1O[C@H](CO)[C@@H](O)[C@H](O)[C@@H]1O)C(N)=O [Compound 5] (Ac-K(X1)GGK(X1)GGK(X1)-NH2; N-terminus and C-terminus assumed) | 1.16 ± 0.25 | – | – | –
6 | CC(=O)N[C@@H](CCCCNC(=O)CO[C@H]1O[C@H](CO)[C@@H](O)[C@H](O)[C@@H]1O)C(=O)N[C@@H](CCCCNC(=O)CO[C@H]1O[C@H](CO)[C@@H](O)[C@H](O)[C@@H]1O)C(=O)N[C@@H](CCCCNC(=O)CO[C@H]1O[C@H](CO)[C@@H](O)[C@H](O)[C@@H]1O)C(N)=O [Compound 6] | 0.98 ± 0.11 | – | – | –
7 | CC(=O)N[C@@H](CCCNC(=O)CO[C@H]1O[C@H](CO)[C@@H](O)[C@H](O)[C@@H]1O)C(=O)N[C@@H](CCCNC(=O)CO[C@H]1O[C@H](CO)[C@@H](O)[C@H](O)[C@@H]1O)C(=O)N[C@@H](CCCNC(=O)CO[C@H]1O[C@H](CO)[C@@H](O)[C@H](O)[C@@H]1O)C(N)=O [Compound 7] | 0.94 ± 0.19 | 1 | – | –
8 | CC(=O)N[C@@H](CNC(=O)CO[C@H]1O[C@H](CO)[C@@H](O)[C@H](O)[C@@H]1O)C(=O)N[C@@H](CNC(=O)CO[C@H]1O[C@H](CO)[C@@H](O)[C@H](O)[C@@H]1O)C(=O)N[C@@H](CNC(=O)CO[C@H]1O[C@H](CO)[C@@H](O)[C@H](O)[C@@H]1O)C(N)=O [Compound 8] | 1.38 ± 0.17 | 1.5 | by far the slowest dissociation rate | –
9 | NC(=O)[C@H](CCCCNC(=O)[C@H](CCCCNC(=O)CO[C@H]1O[C@H](CO)[C@@H](O)[C@H](O)[C@@H]1O)NC(=O)CO[C@H]1O[C@H](CO)[C@@H](O)[C@H](O)[C@@H]1O)NC(=O)[C@H](CCCCNC(=O)CO[C@H]1O[C@H](CO)[C@@H](O)[C@H](O)[C@@H]1O)NC(=O)CO[C@H]1O[C@H](CO)[C@@H](O)[C@H](O)[C@@H]1O [Compound 10] | 1.96 ± 0.09 | 2 | very slow koff rates | association rate (kon) to GRFT (in words) (immobilized GRFT): slower kon rates
10 | NC(=O)[C@H](CCCCNC(=O)CNC(=O)[C@H](CCCCNC(=O)CO[C@H]1O[C@H](CO)[C@@H](O)[C@H](O)[C@@H]1O)NC(=O)CO[C@H]1O[C@H](CO)[C@@H](O)[C@H](O)[C@@H]1O)NC(=O)CNC(=O)[C@H](CCCCNC(=O)CO[C@H]1O[C@H](CO)[C@@H](O)[C@H](O)[C@@H]1O)NC(=O)CO[C@H]1O[C@H](CO)[C@@H](O)[C@H](O)[C@@H]1O [Compound 11] | 1.45 ± 0.12 | 1.5 | very slow koff rates | association rate (kon) to GRFT (in words) (immobilized GRFT): slower kon rates
11 | NC(=O)[C@H](CCCCNC(=O)[C@H](CCCCNC(=O)CNC(=O)CO[C@H]1O[C@H](CO)[C@@H](O)[C@H](O)[C@@H]1O)NC(=O)CNC(=O)CO[C@H]1O[C@H](CO)[C@@H](O)[C@H](O)[C@@H]1O)NC(=O)[C@H](CCCCNC(=O)CNC(=O)CO[C@H]1O[C@H](CO)[C@@H](O)[C@H](O)[C@@H]1O)NC(=O)CNC(=O)CO[C@H]1O[C@H](CO)[C@@H](O)[C@H](O)[C@@H]1O [Compound 12] | 1.08 ± 0.08 | 1 | – | Kd lower compared to glycopeptides 10 and 11 (griffithsin (GRFT); ITC, Kd of 12 versus 10 and 11): approximately 30 fold
12 | CC(=O)N[C@@H]1[C@@H](O)[C@H](O[C@@H]2O[C@H](CO)[C@@H](O[C@@H]3O[C@H](CO[C@H]4O[C@H](CO[C@H]5O[C@H](CO)[C@@H](O)[C@H](O)[C@@H]5O[C@H]5O[C@H](CO)[C@@H](O)[C@H](O)[C@@H]5O)[C@@H](O)[C@H](O[C@H]5O[C@H](CO)[C@@H](O)[C@H](O)[C@@H]5O[C@H]5O[C@H](CO)[C@@H](O)[C@H](O)[C@@H]5O)[C@@H]4O)[C@@H](O)[C@H](O[C@H]4O[C@H](CO)[C@@H](O)[C@H](O)[C@@H]4O[C@H]4O[C@H](CO)[C@@H](O)[C@H](O)[C@@H]4O[C@H]4O[C@H](CO)[C@@H](O)[C@H](O)[C@@H]4O)[C@@H]3O)[C@H](O)[C@H]2NC(C)=O)[C@@H](CO)O[C@H]1NC(=O)C[C@H](N)C(=O)O [Compound 14, Man9GlcNAc2Asn, reference compound] | 1.39 ± 0.12 | – | slower koff rate than nonamannoside 13 | Kd (griffithsin (GRFT); [1]): 540 ± 270 nM
13 | chitobiose [reference compound] | – | – | – | binding response to immobilized GRFT (in words) (immobilized GRFT): Negligible binding
14 | pentamannoside [reference compound] | – | – | – | binding response to immobilized GRFT (in words) (immobilized GRFT): Negligible binding
